The list is not random: actives were taken first. Their share in the collection is about 1.8%.
HTRA1 inh – HTRA1 serine protease inhibitors, primary screen, biochemical, fluorescence polarization, HTS. Q92743. recombinant HTRA1, FP-rhodamine activity-based probe. inhibition, % at 5.96 µM. actives 0.5% (n = 340,000). AID 504803, 2011; in the data active = inhibition above about 36%
Tn6 DDE FP – inhibitors of Tn6 peptide binding to fibrin DD(E), primary screen, biochemical, fluorescence polarization, human fibrin, Tn6 probe; Fibrinogen beta chain (Homo sapiens), P02675; AID 720509, 2013; actives 0.21% (n = 370,000); inhibition, % at 8.3 µM; Fibrin DD(E) TRITC-Tn6 fluorescence polarization displacement;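 active = inhibition above a per-campaign cutoff: mean of compounds within control limits plus 3 SD, cut at about 15% in these data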
DDE Tn7 FP inh – inhibitors of Tn7 peptide binding to fibrin DD(E), primary screen, biochemical, fluorescence polarization, human fibrin, Tn7 probe; actives 0.13% (n = 370,000); inhibition, % at 8.3 µM; FP displacement of FITC-Tn7 peptide from fibrin DD(E); 0% = median of compound wells per plate; AID 720508, 2013; Fibrinogen beta chain (Homo sapiens), P02675;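 active = inhibition above the mean of compounds falling within the control limits plus 3 SD of them, cut at about 14% in these data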
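Assay system: Fibrin-DD(E) protein isolated from polymerized human fibrin clots; read-out basis: percent inhibition; medium: Tris/NaCl/CaCl2 buffer, pH 7.8; signal: FP measurement; incubation: 10 min plus 3 h, room temperature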
mABHD4 FP – ABHD4 inhibitors, primary screen, biochemical, fluorescence polarization, mouse. AID 720543, 2013. inhibition, % at 8.92 µM. actives 0.54% (n = 370,000). (Lyso)-N-acylphosphatidylethanolamine lipase (Mus musculus), Q8VD66. purified mABHD4, FP-Rh probe fluorescence polarization;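 active = inhibition exceeding the mean over every tested compound plus 3 SD, cut at about 30% in these data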
Target sequence (Q8VD66 whole entry, looked up): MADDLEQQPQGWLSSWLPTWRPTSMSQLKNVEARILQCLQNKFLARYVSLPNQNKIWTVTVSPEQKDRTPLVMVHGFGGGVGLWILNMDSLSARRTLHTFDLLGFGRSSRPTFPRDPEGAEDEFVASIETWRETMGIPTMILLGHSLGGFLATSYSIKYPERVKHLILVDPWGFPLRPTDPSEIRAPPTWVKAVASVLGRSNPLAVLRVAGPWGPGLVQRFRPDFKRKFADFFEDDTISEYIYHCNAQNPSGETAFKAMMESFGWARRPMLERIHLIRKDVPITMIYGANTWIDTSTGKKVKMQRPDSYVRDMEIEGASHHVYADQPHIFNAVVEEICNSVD
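Assay system: Wild-type mouse ABHD4 protein | Medium: HEPES pH 7.0 buffer, 150 mM NaCl, 0.01% Pluronic F-127 | Incubation: Enzyme–compound pre-incubation 45 min, then probe 60 min, both 25 °C | Technique: Fluorescence polarization with parallel and perpendicular emission, 525/598 nm | Evaluation: % inhibition of FP-Rh probe binding versus controls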
TCR CD3 inh – inhibitors of human TCR-CD3 interaction, primary screen, biochemical, fluorescence, TAMRA-labeled TCR probe. T-cell receptor (TCR). inhibition, % at 9.4 µM. actives 0.37% (n = 360,000). AID 651800, 2012; in the data active = inhibition above about 19%;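 note: recombinant mutant TCR 2C K166C tagged with TAMRA read by polarization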
SIAE primary – human SIAE inhibitors, primary screen, biochemical, fluorescence polarization, FP-Rh probe, 1536-well HTS | SIAE FP-Rh probe binding | inhibition, % at 9.66 µM | actives 0.69% (n = 370,000);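 active = inhibition above a cutoff: mean of compounds within the control limits plus 3 SD of those, cut at about 17% in these data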
DDE Tn7 confirm – inhibitors of Tn7 peptide binding to fibrin DD(E), confirmation, biochemical, fluorescence polarization, human fibrin, Tn7 probe; shares compounds with DDE Tn7 FP inh; FP displacement of TRITC-Tn7 peptide from DD(E); 0% set at plate's compound-well median; inhibition, % at 8.3 µM; actives 5% (n = 460); AID 720628, 2013;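 active = inhibition above the campaign cutoff, the mean of compounds within control limits plus 3 SD, cut at about 14% in these data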;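 note: displacers lower polarization since freed probe rises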
Tn7 DDE ctr – counter-screen for inhibitors of Tn7 peptide binding to fibrin DD(E). actives 3% (n = 460). TRITC-Tn7 probe displacement, fluorescence polarization. AID 720633. inhibition, % at 8.3 µM. shares compounds with DDE Tn7 FP inh;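 active = inhibition above the cutoff, the mean of compounds lying between the control bounds plus 3 SD of those compounds, cut at about 17% in these data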
DDE Tn6 FP ctr – DD(E)-Tn6 binding inhibition, counter-screen. shares compounds with Tn6 DDE FP. Fibrin DD(E), TRITC-Tn6 fluorescence polarization displacement; 0% = median of compound wells, not DMSO. inhibition, % at 8.3 µM. actives 2% (n = 680). AID 720621;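 active = inhibition above the mean of test compounds lying between the control limits plus 3 SD of those, cut at about 14% in these data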
DDE Tn6 confirm – inhibitors of Tn6 peptide binding to fibrin DD(E), confirmation, biochemical, fluorescence polarization, human fibrin, Tn6 probe; actives 10% (n = 680); FP displacement of TRITC-Tn6 peptide from DD(E); 0% = per-plate median of test wells; inhibition, % at 8.3 µM; shares compounds with Tn6 DDE FP;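 active = inhibition above the mean of compounds lying within the control limits plus 3 SD, cut at about 16% in these data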
mABHD4 conf – ABHD4 inhibitors, retest, confirmation, biochemical, fluorescence polarization, mouse. AID 720658, 2013. inhibition, % at 8.92 µM. purified mABHD4, FP-Rh probe fluorescence polarization. actives 55% (n = 1,800). shares compounds with mABHD4 FP;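 active = mean inhibition across replicates above the hit cutoff set in the primary screen, cut at about 30% in these data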
SIAE inh conf – human SIAE inhibitors, retest, confirmation, biochemical, fluorescence polarization, FP-Rh probe, triplicate | shares compounds with SIAE primary | actives 13% (n = 2,300) | SIAE FP-Rh activity-based probe | inhibition, % at 9.66 µM;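 active = mean inhibition of the replicates above the hit cutoff set in the primary screen, cut at about 17% in these data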;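 note: inhibitors lower polarization as more probe stays unbound to SIAE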
Large screens that a line does not name were inactive (follow-up assays come after a bar, where shown).

O=C(C1CCN(S(=O)(=O)c2ccccc2)CC1)N1CCN(c2ccccc2)CC1	Tn6 DDE FP 15.4 | DDE Tn6 FP ctr inactive | DDE Tn6 confirm inactive
CCn1c(C)c(C2=CCN(S(=O)(=O)c3ccc(C)cc3)CC2)c2ccccc21	Tn6 DDE FP 24.6 | DDE Tn6 FP ctr inactive | DDE Tn6 confirm inactive
O=C(COC(=O)C1CC1)Nc1ccc(OC(F)F)cc1	Tn6 DDE FP 15.3 | DDE Tn6 FP ctr inactive | DDE Tn6 confirm inactive
Clc1ccc(N=c2ssnc2Cl)cc1	none
COc1cc(O)c2c(c1)OC(c1ccc(O)cc1)CC2=O (stereo not drawn)	none
O=C(c1cccc(I)c1)N1CCC(Oc2cccnc2)CC1	none (no result: HTRA1 inh, TCR CD3 inh)
COC(=O)C1=C(O)/C(=C\c2ccc(CNC(=O)C(=O)Nc3ccc(C)c(C)c3)o2)N=C1C	none
Fc1ccc2nc(C3CCCCN3Cc3nc(CC4CC4)no3)[nH]c2c1 (stereo not drawn)	Tn6 DDE FP 15.9 | DDE Tn6 FP ctr inactive | DDE Tn6 confirm inactive
CCCn1cnc2cc(NCc3ccccn3)ccc21	none
NS(=O)(=O)c1ccc(N/N=C/c2cn(-c3ccccc3)nc2-c2cccs2)cc1	DDE Tn7 FP inh 14.5, SIAE primary 22.6 | DDE Tn7 confirm inactive | Tn7 DDE ctr inactive | SIAE inh conf inactive
OC(COc1ccccc1)CN1CCCCC1 (stereo not drawn)	none
Nc1nc(O)c(N=Nc2ccc(S(N)(=O)=O)cc2)c(=O)[nH]1	none (no result: HTRA1 inh)
CC(=O)Nc1cc(-c2ccccc2N(C)C)cn2c(-c3cccc(C(F)(F)F)c3)cnc12	DDE Tn7 FP inh 21.4, SIAE primary 18.1 (no result: HTRA1 inh) | DDE Tn7 confirm inactive | Tn7 DDE ctr inactive | SIAE inh conf inactive
COCCCNC(=S)NNC(=O)c1ccccn1	DDE Tn7 FP inh 15.9, mABHD4 FP 39.2 | DDE Tn7 confirm inactive | Tn7 DDE ctr inactive | mABHD4 conf 43.8

Assay outcomes: PubChem BioAssay, The Scripps Research Institute Molecular Screening Center
